Screening results deposited in PubChem by several laboratories.
MEKK3 PB1 HTS: MEKK3-MEK5 PB1 interaction, increase or decrease. Q99759. bead-based flow cytometry, Alexa488-MEK5 binding to MEKK3; actives lie on both sides; 0 = blocked by unlabeled MEK5, 100 = vehicle. binding response (% of control), % at 10 µM. 290,000 compounds, 1.4% hits;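 active = binding response more than 3 SD above or below the average of its plate-row segment, actives on both sides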;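 note: Alexa488 bead fluorescence after subtracting the streptavidin-only scavenger bead signal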
MEKK2mut PB1 HTS: signal of MEK5 binding to mutant human MEKK2 PB1 domain. bead flow cytometry, Alexa488-MEK5 binding to MEKK2 mutant. AID 1530. 290,000 compounds, 0.35% hits. percent response, % at 10 µM; in the data active = percent response above about 24%, passing the limit was not always enough
UBC13 polyUb: inhibitors of human UBC13 polyubiquitin chain formation | P61088 | TR-FRET | inhibition, % at 20 µM | 330,000 compounds, 0.47% hits; in the data active = inhibition above about 45%, passing the limit was not always enough
MEKK2wt PB1 HTS: raises or lowers MEK5 binding to wildtype human MEKK2 PB1 domain; Q9Y2U5; bead flow cytometry, Alexa488-MEK5 binding to MEKK2 WT; actives lie on both sides; binding response (% of control), % at 10 µM; 290,000 compounds, 1.1% hits; in the data active = binding response below about 67% or above about 130%
UCH37 DUB inh: blocks the human deubiquitinase UCH37; Q9Y5K5; 330,000 compounds, 0.33% hits; inhibition, % (concentration not given with the values); purified proteasome/UCH37, Ub-AMC cleavage fluorescence; AID 588478;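 active = mean inhibition over replicate wells above about 20%, limit read from the data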;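 note: 0% = compound-free wells with enzyme and 100% = wells lacking proteasome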
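Material: Human UCH37 enzyme supplied as purified proteasome complex | Schedule: 30 min compound-proteasome preincubation then 25 min substrate reaction, room temperature | Detection: AMC fluorescence from Ub-AMC cleavage, excitation 355 nm, emission 460 nm | Benchmarks: Wells without proteasome as full block, compound-free enzyme plus substrate as uninhibited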
Apaf-1 inh: inhibitors of human Apaf-1 apoptosome | O14727 | reconstituted apoptosome caspase-3 activity, DEVD-Rh110 fluorescence | inhibition, % at 20 µM | 330,000 compounds, 0.71% hits; active = inhibition of at least 40% at 20 µM;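 note: plate controls were DMSO wells for no effect and DEVD-CHO caspase inhibitor wells for full effect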
Target sequence (O14727 whole entry, looked up): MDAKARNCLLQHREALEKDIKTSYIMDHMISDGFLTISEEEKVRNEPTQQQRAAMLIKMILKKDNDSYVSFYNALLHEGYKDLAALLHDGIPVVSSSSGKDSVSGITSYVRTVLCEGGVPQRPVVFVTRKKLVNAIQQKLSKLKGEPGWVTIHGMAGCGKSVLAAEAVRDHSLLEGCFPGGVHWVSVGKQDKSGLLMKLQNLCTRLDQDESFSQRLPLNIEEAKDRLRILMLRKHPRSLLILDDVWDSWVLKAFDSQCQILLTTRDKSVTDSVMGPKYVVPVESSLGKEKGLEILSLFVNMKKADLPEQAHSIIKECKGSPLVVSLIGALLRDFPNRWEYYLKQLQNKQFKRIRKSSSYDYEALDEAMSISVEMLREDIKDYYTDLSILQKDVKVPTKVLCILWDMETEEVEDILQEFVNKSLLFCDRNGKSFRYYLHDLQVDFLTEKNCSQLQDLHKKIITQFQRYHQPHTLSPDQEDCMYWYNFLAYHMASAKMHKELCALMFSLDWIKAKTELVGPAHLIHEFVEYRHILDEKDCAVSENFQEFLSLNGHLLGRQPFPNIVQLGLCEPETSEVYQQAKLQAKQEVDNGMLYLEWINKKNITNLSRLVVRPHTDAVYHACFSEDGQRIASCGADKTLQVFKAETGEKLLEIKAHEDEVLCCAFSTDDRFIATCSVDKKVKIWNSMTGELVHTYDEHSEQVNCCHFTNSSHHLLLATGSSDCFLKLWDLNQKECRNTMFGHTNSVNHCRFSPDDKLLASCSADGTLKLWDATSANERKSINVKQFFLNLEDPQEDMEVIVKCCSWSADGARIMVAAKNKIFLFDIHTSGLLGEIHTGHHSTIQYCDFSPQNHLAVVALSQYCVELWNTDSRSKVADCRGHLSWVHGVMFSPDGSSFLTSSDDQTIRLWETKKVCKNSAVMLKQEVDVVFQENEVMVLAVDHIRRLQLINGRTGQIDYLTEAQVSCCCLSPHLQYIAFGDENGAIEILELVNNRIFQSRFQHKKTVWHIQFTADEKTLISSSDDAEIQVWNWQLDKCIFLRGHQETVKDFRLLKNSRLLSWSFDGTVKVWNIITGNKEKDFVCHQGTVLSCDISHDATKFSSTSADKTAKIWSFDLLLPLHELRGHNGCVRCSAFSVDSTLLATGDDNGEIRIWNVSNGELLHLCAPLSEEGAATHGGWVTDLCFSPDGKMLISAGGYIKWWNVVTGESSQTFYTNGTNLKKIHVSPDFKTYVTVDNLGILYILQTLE
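Material: reconstituted apoptosome with Apaf-1, cytochrome c, caspase-9, procaspase-3, dATP / Buffer or medium: pH 7.5 Hepes buffer with CHAPS, BSA, DTT / Also added: cytochrome c with DEVD-Rh110 / Schedule: compound with Apaf-1, dATP, procaspase-3 30 min, then 50 min reaction, room temperature / Technique: rhodamine 110 fluorescence at Ex 480/Em 540 nm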
MEKK2wt confirm: raises or lowers MEK5 binding to wildtype human MEKK2, retest. shares compounds with MEKK3 PB1 HTS. bead flow cytometry, Alexa488-MEK5 binding to MEKK2 WT; actives lie on both sides. binding response (% of control), % at 10 µM. 5,900 compounds, 2.4% hits. AID 1892; in the data active = binding response below about 16% or above about 210%; inactive = in between
MEKK2mut confirm: signal of MEK5 binding to mutant human MEKK2, retest | 5,900 compounds, 2% hits | percent response, % at 10 µM | AID 1893 | shares compounds with MEKK3 PB1 HTS | bead flow cytometry, Alexa488-MEK5 binding to MEKK2 mutant; in the data active = percent response mostly above about 71%, no sharp cut-off; inactive = mostly below about 38%;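 note: higher means compound restores mutant binding toward wildtype level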
MEKK3 confirm: confirmation of inhibitors of MEK5 binding to human MEKK3 | 5,900 compounds, 1.8% hits | AID 1894 | shares compounds with MEKK3 PB1 HTS | binding response (% of control), % at 10 µM | bead flow cytometry, Alexa488-MEK5 binding to MEKK3; hits give low values;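 active = binding response below 72% of control, or above a set upper limit, though filed actives all read lower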;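 note: 100% = DMSO only wells and 0% = binding blocked by excess unlabeled MEK5; lower values mean stronger disruption of MEK5 binding to MEKK3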
Active calls of the source: *; nt = not tested or not shown; [ ] = another dose, or the depositor's remark. Sampled rows, rich in hits. Any-hit rate of the full collection: about 3%.

SMILES | MEKK3 PB1 HTS | MEKK2mut PB1 HTS | UBC13 polyUb | MEKK2wt PB1 HTS | UCH37 DUB inh | Apaf-1 inh | MEKK2wt confirm | MEKK2mut confirm | MEKK3 confirm
Cc1ccsc1/C=C(\C#N)C(=O)NCc1ccco1 | 128.0* | 4.0 | nt | 103.0 | 3.0 | nt | 107.0 | 9.0 | 109.0
CC1CCc2nc3sc4c(c3c(N)c2C1)CCCC4 (stereo not given) | 88.0 | -3.0 | -3.3 | 91.0 | 3.4 | 7.4 | nt | nt | nt
CN(C(=O)COC(=O)C(Cc1ccccc1)NC(=O)c1ccccc1)c1ccccc1 (stereo not given) | 134.0* | 0.0 | 4.7 | 106.0 | 4.0 | -0.7 | 101.0 | -8.0 | 98.0
COc1cc(CN2CCC(CO)(Cc3cccc(C(F)(F)F)c3)CC2)ccc1F | 42.0*[inhibitor] | -23.0 | 28.1 | 69.0 | 4.1 | -22.2 | 122.0 | 7.0 | 102.0
S=C(NCC1CCCO1)Nc1cccc2ccccc12 (stereo not given) | 100.0 | 2.0 | 0.7 | 99.0 | 7.1 | 7.2 | nt | nt | nt
O=[N+]([O-])c1ccc(O)c(C=Nc2ccc3oc(Cc4ccc(Cl)cc4)nc3c2)c1 | 134.0* | 174.0* | 0.0 | 106.0 | nt | -2.5 | 93.0 | -4.0 | 104.0
Cc1cccc(-n2nnc(C(=O)NCc3ccccn3)c2N)c1 | 106.0 | 3.0 | 6.2 | 111.0 | 0.0 | 2.0 | nt | nt | nt
COc1ccc(N2CCN(C(=O)NC3CCCCC3)CC2)cc1 | 77.0*[inhibitor] | -2.0 | -5.1 | 99.0 | 2.4 | 4.2 | 104.0 | 1.0 | 102.0
CSc1ccc(CN2CCC(CO)(Cc3ccc(Cl)cc3)CC2)cc1 | 105.0 | 19.0 | 7.6 | 140.0* | 7.0 | 3.9 | 137.0 | 21.0 | 106.0
CCN1CCN(Cc2ccc(NC(=O)Nc3ccc(OC)cc3)cc2)CC1 | 111.0 | 5.0 | 2.1 | 115.0 | 4.2 | -0.9 | nt | nt | nt
O=C([C@@H]1CC=C[C@@H]2CCN(C3CC3)C(=O)[C@@H]21)N1CCN(c2ccccc2)CC1 | 80.0*[inhibitor] | -3.0 | 7.4 | 91.0 | 0.5 | -6.6 | 103.0 | 16.0 | 103.0
CCOP(=O)(c1ccccc1)C(O)c1ccccc1 (stereo not given) | 98.0 | -2.0 | -5.5 | 98.0 | -0.7 | 2.8 | nt | nt | nt
CC(C)CNC(=S)Nc1ccccc1F | 94.0 | 0.0 | 19.0 | 104.0 | -1.2 | -9.9 | nt | nt | nt
CC(C)(C)c1ccc(C(=O)NNc2cc(N3CCOCC3)nc(N3CCOCC3)n2)cc1 | 102.0 | -13.0 | 12.2 | 90.0 | -0.7 | 36.2 | nt | nt | nt
O=C(NCc1csc2ccccc12)Nc1cc(Cl)cc(Cl)c1 | 123.0 | 29.0 | -0.6 | 138.0* | 3.6 | 1.1 | 106.0 | -4.0 | 98.0
Cc1cccc(N2CC(C(=O)Nc3nnc(SCC(=O)Nc4cc(C)on4)s3)CC2=O)c1 (stereo not given) | 92.0 | -2.0 | -0.9 | 92.0 | 5.6 | 3.6 | nt | nt | nt
Cc1nc2ccccn2c1C(=O)N=Nc1c(O)[nH]c2ccccc12 | 139.0* | 2.0 | -10.2 | 106.0 | 0.1 | -5.8 | 102.0 | 1.0 | 103.0
CC(O)[C@H]1CN=C(N)N1CCc1cc(C(F)(F)F)cc(C(F)(F)F)c1 (stereo not given in full) | 89.0 | 4.0 | 10.9 | 101.0 | -1.7 | 4.9 | nt | nt | nt
CCOC(=O)c1c(C)[nH]c(=S)c(C#N)c1-c1ccc(Cl)cc1 | 95.0 | -2.0 | 39.1 | 96.0 | 1.3 | 6.1 | nt | nt | nt
Cc1ccc2c(c1)C(=NC1CCCCC1)c1cc3ccccc3nc1-2 | 67.0*[inhibitor] | 1.0 | nt | 101.0 | 2.2 | nt | 107.0 | 7.0 | 105.0
N#C/C(=C\c1cccs1)C(=O)NCc1ccco1 | 96.0 | 0.0 | 9.0 | 98.0 | 11.5 | -7.1 | nt | nt | nt
COc1ccc(C(=O)Oc2ccc(F)cc2C(=O)/C=C/c2ccc(OC)c(OC)c2)cc1 | 106.0 | 23.0 | 20.9 | 103.0 | 1.0 | 2.7 | nt | nt | nt
CCc1nc(Nc2ccc(N3CCN(C(C)=O)CC3)cc2)c2oc3ccccc3c2n1 | 94.0 | -1.0 | 11.6 | 101.0 | -1.3 | 6.3 | nt | nt | nt
CC1CCCCN1Cc1c(O)ccc2c(=O)c(-c3nc4ccccc4s3)coc12 (stereo not given) | 63.0 | -37.0 | -8.9 | 72.0 | 6.2 | -1.4 | nt | nt | nt
